# Compound activity (PubChem BioAssay)
# S1P4 antagonist: blocks the human S1P4 receptor. S1P4-expressing cells, antagonist mode, reporter read-out. 0.26% of 220,000 active. AID 1510. inhibition, % at 4.98 µM. O95977; in the data active = inhibition above about 29%
# S1P4 agonist: human S1P4 receptor agonism. activation, % at 4.98 µM. 0.35% of 220,000 active. S1P4-expressing cell line, agonist reporter assay. O95977; in the data active = activation above about 11%
# Biofilm kill mix: mixtures killing C. albicans biofilm | inhibition, % at 7.6 µM | AID 1242 | 0.02% of 120,000 active | C. albicans biofilm persisters + clotrimazole, fluorescence viability; primary screen in compound mixtures of four per well;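 also: compounds exposed to preformed 24 h biofilms for 48 h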
#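 Assay system: C. albicans biofilms / Medium: RPMI/MOPS medium, pH 7.0 / Schedule: biofilm formation 24 h, compound exposure 48 h, 37 °C / Measured by: Alamar Blue fluorescence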
# HMGR II inh: blocks class II HMG-CoA reductase of Enterococcus faecalis. purified E. faecalis HMGR, NADPH absorbance 340 nm kinetic. AID 1066. 0.41% of 190,000 active. inhibition, % at 10 µM;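 active = inhibition above a set limit, the median over all tested compounds plus 3 SD, cut at about 9.5% in these data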;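 also: enzyme runs in reverse so mevalonate oxidation gives rising NADPH absorbance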
# S1P3 antag: blocks the human S1P3 receptor; inhibition, % at 4.98 µM; Q99500; 0.27% of 170,000 active; AID 485; CHO S1P3 NFAT-BLA reporter, FRET fluorescence, antagonist mode;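 active = inhibition above the plate cutoff, the mean inhibition of test wells on that plate plus 3 SD, cut at about 28% in these data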;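 also: cells challenged with S1P at its EC80 of 0.8 µM; blue over green emission ratio from cleaved BLA substrate after 4 h stimulation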
# Target sequence (Q99500 whole entry, looked up): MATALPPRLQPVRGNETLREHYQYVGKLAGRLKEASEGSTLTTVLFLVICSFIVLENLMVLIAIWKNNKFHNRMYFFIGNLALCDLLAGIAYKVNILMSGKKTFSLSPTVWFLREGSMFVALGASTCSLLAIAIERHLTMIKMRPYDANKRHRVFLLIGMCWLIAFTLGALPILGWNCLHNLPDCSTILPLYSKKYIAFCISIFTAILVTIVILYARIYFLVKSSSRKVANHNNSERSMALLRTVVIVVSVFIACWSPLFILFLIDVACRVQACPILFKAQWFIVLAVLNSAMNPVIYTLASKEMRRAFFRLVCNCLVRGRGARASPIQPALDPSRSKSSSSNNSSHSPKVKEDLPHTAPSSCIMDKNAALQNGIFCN
# Rad51 HR inh: blocks human Rad51 in homologous recombination; Q06609; hRad51 DNA strand exchange, fluorescence dequenching; inhibition, % at 10 µM; 0.085% of 200,000 active; AID 1385;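 active = inhibition above 40% at the single screening dose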
# Target sequence (Q06609 whole entry, looked up): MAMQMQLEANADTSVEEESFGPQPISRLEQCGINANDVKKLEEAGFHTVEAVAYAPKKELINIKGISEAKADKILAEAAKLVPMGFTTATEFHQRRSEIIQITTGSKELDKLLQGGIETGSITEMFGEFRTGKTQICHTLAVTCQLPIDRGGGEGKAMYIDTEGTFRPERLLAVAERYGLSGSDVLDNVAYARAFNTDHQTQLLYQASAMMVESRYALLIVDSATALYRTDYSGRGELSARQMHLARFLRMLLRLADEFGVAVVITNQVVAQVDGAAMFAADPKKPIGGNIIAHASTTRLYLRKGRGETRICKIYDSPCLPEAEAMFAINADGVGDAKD
#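 Test system – preformed human Rad51 ssDNA filaments · Reagent – Donor/quencher-labelled 47-bp dsDNA substrate · Incubation – 37 °C 15-min filament assembly, 30-min compound preincubation, 15-min exchange · Signal – FRET fluorescence dequenching, excitation 485 nm, emission 520 nm · Read-out – percent inhibition from fluorescence, normalised to plate control and blank means · Benchmarks – plate control and blank wells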
# S1P4 antag cf: confirmation of human S1P4 receptor antagonists; shares compounds with S1P4 antagonist; S1P4-expressing cell line, antagonist mode, reporter read-out; inhibition, % at 4.98 µM; 71% of 520 active; AID 1524; in the data active = inhibition above about 30%
# S1P1 antagonist: blocks human S1P1, counter-screen for S1P4 antagonists; inhibition, % at 4.98 µM; shares compounds with S1P4 antagonist; AID 1564; cell-based S1P1 antagonist counterscreen, inhibition; 37% of 520 active; in the data active = inhibition above about 40%;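 also: receptor stimulated with S1P near its EC80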
# A number is an active result; n = inactive; x = not tested or not shown. Hits are enriched below; roughly 1.2% of the tested compounds scored in any of these assays.
SMILES,S1P4 antagonist,S1P4 agonist,Biofilm kill mix,HMGR II inh,S1P3 antag,Rad51 HR inh,S1P4 antag cf,S1P1 antagonist
CCOc1ccc(CNC(=O)CCSCc2ccccc2F)cc1OC,n,n,n,n,n,n,x,x
O=C(OCn1ncc(Br)c(Br)c1=O)c1ccc(F)cc1,77.8,n,x,n,x,n,117.2,47.0
Cc1ccc(-c2nc(NC(=O)c3ccc(S(=O)(=O)N(CCC#N)CCC#N)cc3)sc2-c2ccccc2)cc1,n,n,n,n,n,n,x,x
COc1cc(C(=O)NCc2cccc3ccccc23)cc(Cl)c1OC,n,n,x,n,x,n,x,x
CCCCNc1nc(N)ncc1[N+](=O)[O-],n,n,n,x,n,n,x,x
Cc1ccc(SCCC(=O)N2CCOCC2)cc1,29.0,n,x,n,n,n,n,n
CC(=O)N1CCc2c(sc(NC(=O)c3ccc([N+](=O)[O-])o3)c2C#N)C1,33.4,n,n,n,n,n,82.0,n
COc1cc(CNCCCN2CCOCC2)cc(Br)c1OCc1ccc(Cl)cc1,29.7,n,n,n,n,x,52.0,n
Cc1cc(/C=C2\SC(=S)N(C)C2=O)c(C)n1-c1cccc(O)c1,n,n,n,x,n,n,x,x
COC(=O)C(C)(C)ONC(=O)Nc1ccc(Br)cc1,n,n,n,n,n,x,x,x
Cc1ccc(CNC(=O)c2cc3c(=O)n(C)c4ccccc4c3n2C)o1,n,n,x,n,n,n,x,x
Nc1ccc(C2CCCc3nonc32)c2nonc12 (stereo not drawn),43.4,n,x,n,n,n,n,n
Cc1cccc(Cl)c1NC(=S)NN,n,n,n,x,n,n,x,x
COC(=O)c1ccc2c(c1)C(C)(C)C(/C=C/c1ccccc1O)=[N+]2C,37.0,n,x,n,x,n,115.9,82.3
COc1ccc([N+](=O)[O-])c(S(=O)(=O)c2ccccc2)n1,88.5,n,n,x,n,n,118.6,79.1
CC(C)(C)c1ccc(OCc2ccc(C(=O)N/N=C/c3ccc(O)c(O)c3)cc2)cc1,33.4,n,n,n,n,n,63.4,n
CC(=O)N(c1ccccc1C)C1CCCC1,n,n,n,n,n,n,x,x
O=C(Nc1c2c(nn1-c1ccc(F)cc1)CS(=O)C2)c1ccc(S(=O)(=O)N2CCOCC2)cc1 (stereo not drawn),n,n,n,n,n,n,x,x
Nc1cccc2c1C(=O)N(C(=O)c1cccc(S(=O)(=O)N3CCCC3)c1)C2=O,31.4,n,x,n,x,n,n,n
C[N+]1=C(/C=C/Nc2ccccc2Cl)C(C)(C)c2ccccc21,n,n,n,n,n,x,x,x
COc1ccc(CNC(=O)c2ccc(NS(=O)(=O)c3c(C)noc3C)cc2)cc1,n,n,x,n,n,n,x,x
Cc1ccc([N+](=O)[O-])cc1NC(=O)CCSc1ccc(Cl)cc1,n,n,x,n,x,n,x,x
CSc1nc2oc3c(c2c2nncn12)CC(C)(C)SC3,n,n,x,n,n,n,x,x
COc1ccc(NC(=O)c2cc(-c3ccco3)on2)cc1,n,n,n,n,n,n,x,x
CCn1nc(C)c(NC(=O)/C=C/c2cnn(C)c2)c1C,n,n,x,n,x,n,x,x
SMILES,S1P4 antagonist,S1P4 agonist,Biofilm kill mix,HMGR II inh,S1P3 antag,Rad51 HR inh,S1P4 antag cf,S1P1 antagonist
O=c1c(Cl)c(Cl)cnn1-c1ccccc1,101.1,n,n,n,n,n,122.3,72.0
CCOC(=O)c1sc(NC(=O)COC(=O)CNC(=O)C2CCCCC2)c(C(=O)OCC)c1C,n,n,n,n,n,x,x,x
O=C1CC(=O)N(Cc2ccco2)C(=O)N1,n,n,x,n,n,x,x,x
O=C(NCc1cccnc1)C(=O)N/N=C/c1ccc([N+](=O)[O-])cc1,29.9,n,n,n,n,n,n,n
COc1cc(C(=O)NC2CCN(Cc3nnnn3Cc3cccs3)CC2)cc(OC)c1OC,n,n,x,n,x,n,x,x
COC(=O)c1cn(Nc2ncc(C(F)(F)F)cc2Cl)c(=O)c2ccccc12,37.9,n,x,n,x,n,31.0,n
O=C(OCn1ncc(Br)c(Br)c1=O)c1ccccc1Cl,48.4,n,x,n,x,n,114.6,n
COc1ccc(N=C2S/C(=C\c3ccc(N4CCOCC4)o3)C(=O)N2CCc2c[nH]c3ccccc23)cc1,55.0,n,x,n,x,n,67.8,n
CCCn1c(=O)c(-c2nc3ccccc3[nH]2)c(O)c2ccccc21,n,n,n,n,n,x,x,x
COc1ccc2c(c1)C(=O)C(=O)N2,n,n,n,n,n,n,x,x
O=C(Nc1nnc(SCc2ccc(F)cc2)s1)c1ccccn1,30.6,n,n,n,n,n,101.2,72.7
CCOc1ccc(N=c2oc3cc(O)ccc3cc2C(=O)NCC2CCCO2)cc1 (stereo not drawn),n,n,x,n,x,n,x,x
O=c1c(Cl)c(Cl)cnn1Cc1ccccc1Cl,46.2,n,n,n,n,x,115.3,58.0
CC(=O)N(C1=C(Cl)C(=O)c2ccccc2C1=O)C1CCCCC1,51.6,n,n,x,n,n,115.2,61.0
COc1ccc(-n2c(=O)c3c4c(sc3n(CC(N)=O)c2=O)CCCCC4)cc1,n,n,n,x,n,n,x,x
COc1ccccc1NC(=S)NNC(=O)c1cc(C)n(C)n1,n,n,x,n,x,n,x,x
COc1ccc(C[C@H]2CN3C(=NC[C@@H]3C(C)C)N2CCNC(=O)c2ccc(C)c(Br)c2)cc1,33.6,n,n,n,n,n,41.1,n
COC/C=C/C1=CC2=CC(=O)C(C)(OC(=O)c3ccco3)C(=O)C2=CO1 (stereo not drawn),x,x,n,x,x,n,x,x
Cc1cc(Cl)n2c(nc3cc(F)c(F)cc32)c1C#N,31.0,n,n,n,n,n,111.8,80.7
CC(=O)Nc1c(Cl)cc([N+](=O)[O-])c2ccccc12,n,n,n,n,n,n,x,x
CN(C)CCCN(Cc1ccccc1)C(=S)Nc1ccc(F)c(Cl)c1,n,n,n,n,n,x,x,x
Cc1cc(NC2CCCCC2)nc2ccccc12,30.3,n,n,n,n,n,n,55.1
Cc1ccc(-n2nnnc2Sc2ccc(S(=O)(=O)NCCN(C)C)cc2[N+](=O)[O-])cc1,48.8,n,n,n,n,x,68.0,58.6
CN(C)/C=C/C(=O)C(F)(F)F,n,n,n,n,n,n,x,x
Cc1cccc(/C=N/N(CCO)C2=NS(=O)(=O)c3ccccc32)c1,n,n,n,n,n,n,x,x
Cc1ccc(-c2nc(CS(=O)CC(=O)NC3CCC(C)CC3)c(C)o2)cc1 (stereo not drawn),78.3,n,x,n,n,n,n,n
CCOC(=O)COc1ccc(S(=O)(=O)N2CCN(c3ccccc3F)CC2)cc1,36.1,n,x,n,n,n,n,n
Cc1ccc(N/C(N)=N/c2nc(C)cc(N3CCCCC3)n2)c(C)c1,44.7,n,n,n,n,n,44.9,n
CN1CCN(CCCNC(=O)c2ccc(/C=C3/Sc4ccccc4N(Cc4cccc(Cl)c4)C3=O)cc2)CC1,n,n,n,n,n,x,x,x
Cc1ccc(O)c(C(CC(=O)NC(C)C)c2ccccc2)c1 (stereo not drawn),n,n,n,n,n,n,x,x
